Data set [1] deals with RAW264.7. Kind of data set: Antiinflammatory activity in mouse RAW264.7 cells assessed as inhibition of LPS-induced nitric oxide production after 24 hrs by Griess reaction. In kind it is functional, cell-based. Particulars: RAW264.7, 24 h. A digest of the protocol:
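LPS-stimulated RAW264.7 macrophages; nitrite, the stable NO metabolite, quantified by Griess reaction in harvested culture medium. IC50 is the molar concentration giving 50% inhibition of NO production relative to vehicle control.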
A general note: Griess reagent forms a coloured azo dye with nitrite.

For data set [2], the system named is RAW264.7. Kind of data set: Cytotoxicity against LPS-stimulated mouse RAW264.7 cells assessed as cell viability at 50 uM after 24 hrs by MTT assay. The following applies: raw264.7, 24 h. It counts as cell-based.
The subject of data set [3] is RAW264.7. Kind of data set: Cytotoxicity against mouse RAW264.7 cells assessed as cell viability at 50 uM after 24 hrs by MTT assay. It counts as cell-based. Particulars: raw264.7, 24 h.

Molecules are shown by their SMILES.

As usually defined, the IC50 is the midpoint of a concentration-inhibition curve. In the case of `CC1CCN=C(N)S1` (centres undefined), the IC50 with RAW264.7 [1] was 0.022 µM.
For `CC1(C)CC[C@]2(O)C(=O)C[C@]3(C)C(=CC[C@@H]4[C@@]5(C)CC[C@H](O[C@@H]6O[C@H](C(=O)O)[C@@H](O)[C@H](O[C@@H]7O[C@H](CO)[C@H](O)[C@H](O)[C@H]7O[C@@H]7O[C@H](CO)[C@@H](O)[C@H](O)[C@H]7O)[C@H]6O[C@H]6O[C@@H](CO)[C@@H](O)[C@@H](O)[C@@H]6O)C(C)(C)C5CC[C@]43C)[C@@H]2C1` (some centres undefined) [CAMELLIOSIDE A], the Activity entry in the data set on RAW264.7 [2] and in the data set on RAW264.7 [3] was “Non-toxic” each time. In addition, the IC50 with RAW264.7 [1] was found to be 9.59 µM.
As to `CC1(C)CC[C@]2(O)C(=O)C[C@]3(C)C(=CC[C@@H]4[C@@]5(C)CC[C@H](O[C@@H]6O[C@H](C(=O)O)[C@@H](O)[C@H](O[C@@H]7O[C@H](CO)[C@H](O)[C@H](O)[C@H]7O[C@@H]7OC[C@@H](O)[C@H](O)[C@H]7O)[C@H]6O[C@H]6O[C@@H](CO)[C@@H](O)[C@@H](O)[C@@H]6O)C(C)(C)C5CC[C@]43C)[C@@H]2C1` (some centres undefined) [CAMELLIOSIDE E], the Activity entry in the data set with RAW264.7 [2] and in the data set with RAW264.7 [3] was “Non-toxic” in each case. Also, the IC50 in the data set with RAW264.7 [1] came to 18.2 µM.
Take `CC(=O)O[C@H]1[C@@H](O)[C@H](O)[C@@H](O[C@H]2[C@H](O[C@H]3CC[C@@]4(C)C(CC[C@]5(C)[C@@H]4CC=C4[C@@H]6CC(C)(C)CC[C@]6(O)C(=O)C[C@]45C)C3(C)C)O[C@H](C(=O)O)[C@@H](O)[C@@H]2O[C@@H]2O[C@H](CO)[C@H](O)[C@H](O)[C@H]2O[C@@H]2OC[C@@H](O)[C@H](O)[C@H]2O)O[C@H]1CO` (some centres undefined) [CAMELLIOSIDE F]: the Activity result with RAW264.7 [2] and with RAW264.7 [3] was “Non-toxic” each time. Besides, the IC50 with RAW264.7 [1] turned out to be 11.5 µM.
For `COC(=O)[C@H]1O[C@@H](O[C@H]2CC[C@@]3(C)C(CC[C@]4(C)[C@@H]3CC=C3[C@@H]5CC(C)(C)CC[C@]5(O)C(=O)C[C@]34C)C2(C)C)[C@H](O[C@H]2O[C@@H](CO)[C@@H](O)[C@@H](O)[C@@H]2O)[C@@H](O[C@@H]2O[C@H](CO)[C@H](O)[C@H](O)[C@H]2O[C@@H]2OC[C@@H](O)[C@H](O)[C@H]2O)[C@@H]1O` (some centres undefined) [CAMELLIOSIDE G], the Activity entry in the data set on RAW264.7 [2] and in the data set on RAW264.7 [3] was “Non-toxic” each time. Also, the IC50 in the data set with RAW264.7 [1] was 5.16 µM.
As for `COC(=O)[C@H]1O[C@@H](O[C@H]2CC[C@@]3(C)C(CC[C@]4(C)[C@@H]3CC=C3C5=C(CCC(C)(C)C5)C(=O)C[C@]34C)C2(C)C)[C@H](O[C@H]2O[C@@H](CO)[C@@H](O)[C@@H](O)[C@@H]2O)[C@@H](O[C@@H]2O[C@H](CO)[C@H](O)[C@H](O)[C@H]2O[C@@H]2OC[C@@H](O)[C@H](O)[C@H]2O)[C@@H]1O` (some centres undefined) [CAMELLIOSIDE H], the Activity result with RAW264.7 [2] and in the data set with RAW264.7 [3] was “Non-toxic” in each case. Besides, the IC50 in the data set with RAW264.7 [1] amounted to 15.9 µM.
Regarding `CC(=O)O[C@H]1[C@@H](O)[C@H](O)[C@@H](O[C@H]2[C@H](O[C@H]3CC[C@@]4(C)C(CC[C@]5(C)[C@@H]4CC=C4[C@@H]6CC(C)(C)CC[C@]6(O)C(=O)C[C@]45C)C3(C)C)O[C@H](C(=O)O)[C@@H](O)[C@@H]2O[C@@H]2O[C@H](CO)[C@H](O)[C@H](O)[C@H]2O[C@@H]2O[C@H](CO)[C@@H](O)[C@H](O)[C@H]2O)O[C@H]1CO` (some centres undefined) [CAMELLIOSIDE], the Activity entry in the data set with RAW264.7 [2] and with RAW264.7 [3] was “Non-toxic” throughout. For the same molecule, the IC50 in the data set on RAW264.7 [1] was 4.96 µM.

(Values after ChEMBL document CHEMBL1287754, “28-nor-oleanane-type triterpene saponins from Camellia japonica and their inhibitory activity on LPS-induced NO production in macrophage RAW264.7 cells” (Bioorg Med Chem Lett, 2010).)
